Measurements as given in ChEMBL document CHEMBL3739383, “Cyanohydrin as an Anchoring Group for Potent and Selective Inhibitors of Enterovirus 71 3C Protease” (J Med Chem, 2015).

Experiments:
[1] = Inhibition of EV71 protease 3C using NMA-IEALFQGPPK(DNP)FR as substrate preincubated for 30 mins followed by substrate addition measured after 2 hrs by FRET analysis; parameters: species or system Enterovirus A71
[2] = Cytotoxicity against human Rhabdomyosarcoma cells after 24 hrs by WST-1 cell proliferation assay; format: cell-based
Outline: (§1)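 EC50 (antiviral) or CC50 (cytotoxicity) values are averaged over three independent experiments, with error given as SEM (n=3).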

Enterovirus A71 = experiment: Antiviral activity against EV71 pseudotype virus infected in human Rhabdomyosarcoma cells assessed as reduction in viral replication after 24 hrs by Bright-Glo Luciferase Assay; format: functional, organism-based; conditions: Enterovirus A; outline: as §1
[3] = Toxicity in iv dosed mouse measured for 24 hrs; format: organism-based; conditions: in vivo
Outline: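 Acute toxicity study in mice dosed by intravenous injection; the read-out is LD50 in mg/kg.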

[4] = Inhibition of EV71 protease 3C using Dabcyl-KTSAVLQSGFRKME-Edans as substrate by fluorescence analysis; parameters: species or system Enterovirus A71

Row | SMILES | IC50 [1] | CC50 at 24 h [2] | EC50 (Enterovirus A71) | LD50 at 24 h [3] | IC50 [4]
1 | N#CC[C@H](C[C@@H]1CCCNC1=O)NC(=O)[C@H](Cc1ccccc1)NC(=O)/C=C/c1ccccc1 | > 10000 nM | > 100000 nM | 28400 nM | – | –
2 | CCCNC(=O)C(O)[C@H](C[C@@H]1CCCNC1=O)NC(=O)[C@H](Cc1ccccc1)NC(=O)/C=C/c1ccccc1 (some centres undefined) | > 10000 nM | > 100000 nM | > 100000 nM | – | –
3 | CCCNC(=O)C(=O)[C@H](C[C@@H]1CCCNC1=O)NC(=O)[C@H](Cc1ccccc1)NC(=O)/C=C/c1ccccc1 | 9490 nM | > 100000 nM | 4590 nM | – | –
4 | N#CC(OC(=S)Oc1ccccc1)[C@H](C[C@@H]1CCCNC1=O)NC(=O)[C@H](Cc1ccccc1)NC(=O)/C=C/c1ccccc1 (some centres undefined) | 1050 nM | > 100000 nM | 150 nM | – | –
5 | O=C[C@H](C[C@@H]1CCNC1=O)NC(=O)[C@H](Cc1ccccc1)NC(=O)/C=C/c1ccccc1 | 3810 nM | > 100000 nM | 3070 nM | – | –
6 | Cc1cc(C(=O)N[C@@H](Cc2ccc(F)cc2)C(=O)N[C@@H](C[C@@H]2CCCNC2=O)[C@H](O)C#N)no1 | 310 nM | > 100000 nM | 45 nM | – | –
7 | O=C(/C=C/c1ccccc1)N[C@@H](Cc1ccccc1)C(=O)N[C@H](CO)C[C@@H]1CCCNC1=O | > 10000 nM | > 100000 nM | > 100000 nM | – | –
8 | Cc1cc(C(=O)N[C@@H](Cc2ccc(F)cc2)C(=O)N[C@H](C=O)C[C@@H]2CCCNC2=O)no1 | 100 nM | > 100000 nM | 110 nM | – | –
9 | O=C[C@H](C[C@@H]1CCCNC1=O)NC(=O)[C@H](Cc1ccccc1)NC(=O)/C=C/c1ccccc1 | 540 nM | > 100000 nM | 260 nM | – | –
10 | N#C[C@H](C[C@@H]1CCCNC1=O)NC(=O)[C@H](Cc1ccccc1)NC(=O)/C=C/c1ccccc1 | > 10000 nM | > 100000 nM | > 100000 nM | – | –
11 | Cc1cc(C(=O)N[C@@H](Cc2ccc(F)cc2)C(=O)N[C@@H](C[C@@H]2CCCNC2=O)[C@@H](O)C#N)no1 | 270 nM | > 100000 nM | 48 nM | 96.5 mg/kg | –
12 | CC(=O)OC(C#N)[C@H](C[C@@H]1CCCNC1=O)NC(=O)[C@H](Cc1ccccc1)NC(=O)/C=C/c1ccccc1 (some centres undefined) | 1620 nM | > 100000 nM | 100 nM | – | –
13 | CCOC(=O)/C=C/[C@H](C[C@@H]1CCNC1=O)NC(=O)[C@@H](CC(=O)[C@@H](NC(=O)c1cc(C)on1)C(C)C)Cc1ccc(F)cc1 [RUPINTRIVIR] | – | – | – | – | 2300 nM
14 | Cc1cc(C(=O)N[C@@H](Cc2ccc(F)cc2)C(=O)N[C@@H](C[C@@H]2CCCNC2=O)C(O)C#N)no1 (some centres undefined) | 280 nM | > 100000 nM | 56 nM | – | –
15 | N#CC(O)[C@H](C[C@@H]1CCCNC1=O)NC(=O)[C@H](Cc1ccccc1)NC(=O)/C=C/c1ccccc1 (some centres undefined) | 1130 nM | > 100000 nM | 120 nM | – | –
